Results taken from ChEMBL document CHEMBL1134291, “The synthesis of a prodrug of doxorubicin designed to provide reduced systemic toxicity and greater target efficacy” (J Med Chem, 2001).
*1 amine or outer side, *2 acyl side, *3 side chain or, on linkers, in order; H or OH if unused. Where a SMILES comes first, the peptide text is derived from it. [ ]: non-standard residue; d: D form. The star is where a group is joined. Doxorubicin(3'-N) = COc1cccc2c1C(=O)c1c(O)c3c(c(O)c1C2=O)C[C@@](O)(C(=O)CO)C[C@@H]3O[C@H]1C[C@H](N*)[C@H](O)[C@H](C)O1; X1 = COc1cccc2c1C(=O)c1c(O)c3c(c(O)c1C2=O)C[C@@](O)(C(=O)CO)C[C@@H]3OC1CC(N*)C(O)C(C)O1; Glutaryl = O=C(CCCC(=O)[*:2])[*:1]; Hyp = O=C(O)[C@@H]1C[C@@H](O)CN1; Chg = N[C@H](C(=O)O)C1CCCCC1; Orn = NCCC[C@H](N)C(=O)O

Experiments:
LNCaP [1] = assay: Concentration required to kill 50% of tumor cells in PSA producing LNCaP human prostate cancer cell line; format: functional, cell-based
Mus musculus [2] = assay: Maximum nonlethal drug dose which could be administered (ip) to non tumor bearing nude mice for 5 consecutive days; format: functional
DuPro = assay: Concentration required to kill 50% of tumor cells in PSA nonproducing DuPRO human prostate cancer cell line; format: functional, cell-based
Mus musculus [3] = assay: Percentage weight reduction relative to vehicle control following intraperitoneal (ip) injection of conjugate dose for 5 consecutive days to nude mice bearing LNCaP tumor xenografts( 7.6 umol/kg dose); format: functional
LNCaP [4] = assay: Percentage PSA reduction relative to vehicle control following intraperitoneal injection of conjugate dose for 5 consecutive days to nude mice bearing LNCaP tumor xenografts; format: functional, Homo sapiens
Mus musculus [5] = assay: Percentage weight reduction relative to vehicle control following intraperitoneal (ip) injection of conjugate dose for 5 consecutive days to nude mice bearing LNCaP tumor xenografts(14.8 umol/kg dose); format: functional
PSA = assay: Time required for PSA to hydrolyze 50% (t1/2); format: ADME; details: PSA (enzyme)
Mus musculus [6] = assay: Percentage weight reduction relative to vehicle control following intraperitoneal (ip) injection of conjugate dose for 5 consecutive days to nude mice bearing LNCaP tumor xenografts( 22.7 umol/kg dose); format: functional
Method in brief: (§1)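 Nude mice carrying xenografts of PSA-secreting human prostate LNCaP cells received the conjugate intraperitoneally once daily for 5 consecutive days. Circulating PSA and tumor weight were each expressed as percent reduction against vehicle-treated controls.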

Mus musculus [7] = assay: Percentage weight reduction relative to vehicle control following intraperitoneal (ip) injection of conjugate dose for 5 consecutive days to nude mice bearing LNCaP tumor xenografts(36.6 umol/kg dose); format: functional; method in brief: as §1
Mus musculus [8] = assay: Percentage weight reduction relative to vehicle control following intraperitoneal (ip) injection of conjugate dose for 5 consecutive days to nude mice bearing LNCaP tumor xenografts( 22.4 umol/kg dose); format: functional
Mus musculus [9] = assay: Percentage weight reduction relative to vehicle control following intraperitoneal (ip) injection of conjugate dose for 5 consecutive days to nude mice bearing LNCaP tumor xenografts( 29.3 umol/kg dose); format: functional
Mus musculus [10] = assay: Percentage weight reduction relative to vehicle control following intraperitoneal (ip) injection of conjugate dose for 5 consecutive days to nude mice bearing LNCaP tumor xenografts( 21.5 umol/kg dose); format: functional
Mus musculus [11] = assay: Percentage weight reduction relative to vehicle control following intraperitoneal (ip) injection of conjugate dose for 5 consecutive days to nude mice bearing LNCaP tumor xenografts (2.8 umol/kg dose); format: functional

| half-life (PSA) | Compound | EC50 (LNCaP [1]) | EC50 (DuPro) | also measured |
| --- | --- | --- | --- | --- |
| 30 min | COc1cccc2c1C(=O)c1c(O)c3c(c(O)c1C2=O)C[C@@](O)(C(=O)CO)C[C@@H]3O[C@H]1C[C@H](NC(=O)[C@H](CC(C)C)NC(=O)[C@H](CO)NC(=O)[C@H](C)NC(=O)[C@H](CO)NC(=O)[C@H](CCC(N)=O)NC(=O)[C@H](Cc2ccc(O)cc2)NC(=O)[C@H](CO)NC(=O)[C@H](C)NC(=O)[C@H](CCCCN)NC(=O)[C@H](CC(N)=O)NC(=O)[C@H](C)NC(C)=O)[C@H](O)[C@H](C)O1 (Ac-ANKASYQSASL-{Doxorubicin(3'-N)}) | 12.5 µM | > 100 µM | – |
| 30 min | COc1cccc2c1C(=O)c1c(O)c3c(c(O)c1C2=O)C[C@@](O)(C(=O)CO)C[C@@H]3O[C@H]1C[C@H](NC(=O)[C@H](CC(C)C)NC(=O)[C@H](CO)NC(=O)[C@H](CO)NC(=O)[C@H](CO)NC(=O)[C@H](CCC(N)=O)NC(=O)[C@H](Cc2ccc(O)cc2)NC(=O)[C@H](CO)NC(=O)[C@H](C)NC(=O)[C@H](CCCCN)NC(=O)[C@H](CC(N)=O)NC(=O)[C@H](C)NC(C)=O)[C@H](O)[C@H](C)O1 (Ac-ANKASYQSSSL-{Doxorubicin(3'-N)}) | 7 µM | 117 µM | – |
| 30 min | COc1cccc2c1C(=O)c1c(O)c3c(c(O)c1C2=O)C[C@@](O)(C(=O)CO)C[C@@H]3OC1CC(NC(=O)[C@H](CC(C)C)NC(=O)[C@H](CO)NC(=O)[C@H](CCC(N)=O)NC(=O)[C@H](Cc2ccc(O)cc2)NC(=O)[C@H](CO)NC(=O)[C@H](C)NC(=O)[C@H](CCCCN)NC(C)=O)C(O)C(C)O1 (some centres undefined) (Ac-KASYQSL-X1) | 4.8 µM | 100 µM | – |
| 45 min | COc1cccc2c1C(=O)c1c(O)c3c(c(O)c1C2=O)C[C@@](O)(C(=O)CO)C[C@@H]3OC1CC(NC(=O)[C@H](CC(C)C)NC(=O)[C@H](CO)NC(=O)[C@H](CCC(N)=O)NC(=O)[C@@H](NC(=O)[C@H](CO)NC(=O)[C@H](C)NC(=O)[C@@H]2CCCN2C(C)=O)C2CCCCC2)C(O)C(C)O1 (some centres undefined) (Ac-PAS[Chg]QSL-X1) | 7.4 µM | > 100 µM | – |
| 105 min | Ac-ANKASYQSSSTE-NH2 | – | – | – |
| 125 min | Ac-ANKISYQSAKTE-NH2 | – | – | – |
| 145 min | Ac-ANKISYQSASTE-NH2 | – | – | – |
| 110 min | Ac-ANKISYQSSKTE-NH2 | – | – | – |
| > 240 min | Ac-ANKISYQSSSTE-NH2 | – | – | – |
| 150 min | Ac-ANKISYYSSSTE-NH2 | – | – | – |
| > 240 min | H-ANKISYQSS-OH | – | – | – |
| 105 min | H-ANKISYQSSSTE-OH | – | – | – |
| 25 min | H-SQKANKISYQSSSTEERRLHYGENG-OH | – | – | – |
| > 180 min | H-SYQSSSTE-OH | – | – | – |

Continued, compound first:

| Compound | half-life (PSA) | EC50 (LNCaP [1]) | EC50 (DuPro) | also measured |
| --- | --- | --- | --- | --- |
| COc1cccc2c1C(=O)c1c(O)c3c(c(O)c1C2=O)C[C@@](O)(C(=O)CO)C[C@@H]3OC1CC(NC(=O)[C@H](N)CC(C)C)C(O)C(C)O1 (some centres undefined) | – | 6.7 µM | 14 µM | MTD (Mus musculus [2]): 7.6 µM/kg; Reduction (Mus musculus [3]): -5%; Reduction (LNCaP [4]): 10% |
| COc1cccc2c1C(=O)c1c(O)c3c(c(O)c1C2=O)C[C@@](O)(C(=O)CO)C[C@@H]3O[C@H]1C[C@H](NC(=O)[C@H](C)NC(=O)[C@H](C)NC(=O)[C@H](C)NC(C)=O)[C@H](O)[C@H](C)O1 | – | > 100 µM | > 100 µM | – |
| COc1cccc2c1C(=O)c1c(O)c3c(c(O)c1C2=O)C[C@@](O)(C(=O)CO)C[C@@H]3OC1CC(NC(=O)[C@H](CC(C)C)NC(=O)[C@H](CO)NC(=O)[C@H](CCC(N)=O)NC(=O)[C@H](Cc2ccc(O)cc2)NC(=O)[C@H](CO)NC(=O)[C@H](C)NC(=O)[C@H](CCCN)NC(C)=O)C(O)C(C)O1 (some centres undefined) | 40 min | 7.3 µM | > 100 µM | Reduction (Mus musculus [5]): 57%; MTD (Mus musculus [2]): 29.7 µM/kg; Reduction (LNCaP [4]): 70% |
| COc1cccc2c1C(=O)c1c(O)c3c(c(O)c1C2=O)C[C@@](O)(C(=O)CO)C[C@@H]3OC1CC(NC(=O)[C@H](CC(C)C)NC(=O)[C@H](CO)NC(=O)[C@@H](CCC(N)=O)NC(=O)[C@@H](NC(=O)[C@H](CO)NC(=O)[C@H](C)NC(=O)C2CC(O)CN2C(C)=O)C2CCCCC2)C(O)C(C)O1 (some centres undefined) | 20 min | 4.5 µM | > 100 µM | MTD (Mus musculus [2]): 22.7 µM/kg; Reduction (Mus musculus [6]): 81%; Reduction (LNCaP [4]): 96% |
| COc1cccc2c1C(=O)c1c(O)c3c(c(O)c1C2=O)C[C@@](O)(C(=O)CO)C[C@@H]3O[C@H]1C[C@H](NC(=O)[C@H](CC(C)C)NC(=O)[C@H](CO)NC(=O)[C@H](CO)NC(=O)[C@H](CCC(N)=O)NC(=O)[C@H](Cc2ccc(O)cc2)NC(=O)[C@H](CO)NC(=O)[C@H](C)NC(=O)[C@H](CCCCN)NC(=O)[C@H](CC(N)=O)NC(=O)[C@H](C)NC(C)=O)[C@H](O)[C@H](C)O1 (Ac-ANKASYQSSL-{Doxorubicin(3'-N)}) [listing 1 of 2 here] | – | 6.3 µM | > 100 µM | – |
| COc1cccc2c1C(=O)c1c(O)c3c(c(O)c1C2=O)C[C@@](O)(C(=O)CO)C[C@@H]3O[C@H]1C[C@H](NC(=O)[C@H](CC(C)C)NC(=O)[C@H](CO)NC(=O)[C@H](CO)NC(=O)[C@H](CCC(N)=O)NC(=O)[C@H](Cc2ccc(O)cc2)NC(=O)[C@H](CO)NC(=O)[C@H](C)NC(=O)[C@H](CCCCN)NC(=O)[C@H](CC(N)=O)NC(=O)[C@H](C)NC(C)=O)[C@H](O)[C@H](C)O1 (Ac-ANKASYQSSL-{Doxorubicin(3'-N)}) [listing 2 of 2 here] | – | – | – | MTD (Mus musculus [2]): >36.6 µM/kg; Reduction (Mus musculus [7]): 81%; Reduction (LNCaP [4]): 87% |
| COc1cccc2c1C(=O)c1c(O)c3c(c(O)c1C2=O)C[C@@](O)(C(=O)CO)C[C@@H]3OC1CC(NC(=O)[C@H](CC(C)C)NC(=O)[C@H](CO)NC(=O)[C@H](CCC(N)=O)NC(=O)[C@@H](NC(=O)[C@H](CO)NC(=O)[C@H](C)NC(=O)[C@H](CCCCN)NC(C)=O)C2CCCCC2)C(O)C(C)O1 (some centres undefined) (Ac-KAS[Chg]QSL-X1) [listing 1 of 2 here] | – | 4.5 µM | > 100 µM | – |
| COc1cccc2c1C(=O)c1c(O)c3c(c(O)c1C2=O)C[C@@](O)(C(=O)CO)C[C@@H]3OC1CC(NC(=O)[C@H](CC(C)C)NC(=O)[C@H](CO)NC(=O)[C@H](CCC(N)=O)NC(=O)[C@@H](NC(=O)[C@H](CO)NC(=O)[C@H](C)NC(=O)[C@H](CCCCN)NC(C)=O)C2CCCCC2)C(O)C(C)O1 (some centres undefined) (Ac-KAS[Chg]QSL-X1) [listing 2 of 2 here] | – | – | – | Reduction (Mus musculus [8]): 73%; MTD (Mus musculus [2]): 29.9 µM/kg; Reduction (LNCaP [4]): 95% |
| COc1cccc2c1C(=O)c1c(O)c3c(c(O)c1C2=O)C[C@@](O)(C(=O)CO)C[C@@H]3OC1CC(NC(=O)[C@H](CC(C)C)NC(=O)[C@H](CO)NC(=O)[C@H](CO)NC(=O)[C@H](CO)NC(=O)[C@H](CCC(N)=O)NC(=O)[C@H](Cc2ccc(O)cc2)NC(=O)[C@H](CCCN)NC(C)=O)C(O)C(C)O1 (some centres undefined) (Ac-[Orn]YQSSSL-X1) | 120 min | 7 µM | > 100 µM | Reduction (Mus musculus [9]): 80%; MTD (Mus musculus [2]): 33 µM/kg; Reduction (LNCaP [4]): 93% |
| COc1cccc2c1C(=O)c1c(O)c3c(c(O)c1C2=O)C[C@@](O)(C(=O)CO)C[C@@H]3O[C@H]1C[C@H](NC(=O)[C@H](CC(C)C)NC(=O)[C@H](CO)NC(=O)[C@H](CCC(N)=O)NC(=O)[C@@H](NC(=O)[C@H](CO)NC(=O)[C@H](C)NC(=O)[C@@H]2C[C@@H](O)CN2C(=O)CCCC(=O)O)C2CCCCC2)[C@H](O)[C@H](C)O1 (Glutaryl-[Hyp]AS[Chg]QSL-{Doxorubicin(3'-N)}) [listing 1 of 2 here] | 30 min | 5 µM | > 100 µM | – |
| COc1cccc2c1C(=O)c1c(O)c3c(c(O)c1C2=O)C[C@@](O)(C(=O)CO)C[C@@H]3O[C@H]1C[C@H](NC(=O)[C@H](CC(C)C)NC(=O)[C@H](CO)NC(=O)[C@H](CCC(N)=O)NC(=O)[C@@H](NC(=O)[C@H](CO)NC(=O)[C@H](C)NC(=O)[C@@H]2C[C@@H](O)CN2C(=O)CCCC(=O)O)C2CCCCC2)[C@H](O)[C@H](C)O1 (Glutaryl-[Hyp]AS[Chg]QSL-{Doxorubicin(3'-N)}) [listing 2 of 2 here] | – | – | – | Reduction (Mus musculus [10]): 87%; MTD (Mus musculus [2]): 28.6 µM/kg; Reduction (LNCaP [4]): 95% |
| COc1cccc2c1C(=O)c1c(O)c3c(c(O)c1C2=O)C[C@@](O)(C(=O)CO)C[C@@H]3O[C@H]1C[C@H](N)[C@H](O)[C@H](C)O1 [DOXORUBICIN] | – | 0.7 µM | 1.8 µM | MTD (Mus musculus [2]): 2.8 µM/kg; Reduction (Mus musculus [11]): 6%; Reduction (LNCaP [4]): 16% |
| Ac-ANKASYQSASTE-NH2 | 50 min | – | – | – |
